Assay results published in ChEMBL document CHEMBL1155372, “Design and synthesis of novel deoxybenzoin derivatives as FabH inhibitors and anti-inflammatory agents” (Bioorg Med Chem Lett, 2010).
In brackets after ≈: the same amount, converted by molar mass.

Key:
Escherichia coli = assay: Antibacterial activity against Escherichia coli ATCC 35218; assay type: functional
Bacillus subtilis = assay: Antibacterial activity against Bacillus subtilis ATCC 6633; assay type: functional
Aspergillus niger = assay: Antifungal activity against Aspergillus niger ATCC 16404; assay type: functional
Staphylococcus aureus = assay: Antibacterial activity against Staphylococcus aureus ATCC 6538; assay type: functional
Trichophyton rubrum = assay: Antifungal activity against Trichophyton rubrum ATCC 10218
Pseudomonas aeruginosa = assay: Antibacterial activity against Pseudomonas aeruginosa ATCC 2785; assay type: functional
Candida albicans = assay: Antifungal activity against Candida albicans ATCC 10231; assay type: functional
[1] = Inhibition of Escherichia coli FabH expressed after 25 mins by liquid scintillation counting
AGS = assay: Cytotoxicity against human AGS cells at 15 to 60 umol/L after 48 hrs by MTT assay; assay type: cell-based
Outline: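 AGS gastric cells incubated with test agent at serial concentrations of 15, 30 and 60 μmol L⁻¹. Viability read by MTT assay 48 h later. Values are means ± SEM of 4–6 experiments.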

| SMILES | MIC (Escherichia coli) | MIC (Bacillus subtilis) | MIC (Aspergillus niger) | MIC (Staphylococcus aureus) | MIC (Trichophyton rubrum) | MIC (Pseudomonas aeruginosa) | MIC (Candida albicans) | IC50 [1] | Activity (AGS) |
| --- | --- | --- | --- | --- | --- | --- | --- | --- | --- |
| Oc1ccc(/C(Cc2ccc(Cl)cc2)=N\c2ccc(Cl)cc2)c(O)c1O | 12.5 µg/mL (≈ 32.2 µM) | 50 µg/mL (≈ 129 µM) | > 50 µg/mL | 50 µg/mL (≈ 129 µM) | > 50 µg/mL | 25 µg/mL (≈ 64.4 µM) | > 50 µg/mL |  |  |
| NC[C@H]1O[C@H](O[C@H]2[C@H](O)[C@@H](O[C@H]3O[C@H](CO)[C@@H](O)[C@H](N)[C@H]3O)[C@H](N)C[C@@H]2N)[C@H](N)[C@@H](O)[C@@H]1O [BEKANAMYCIN] | 3.12 µg/mL (≈ 6.46 µM) | 0.39 µg/mL (≈ 0.807 µM) |  | 1.56 µg/mL (≈ 3.23 µM) |  | 3.12 µg/mL (≈ 6.46 µM) |  |  |  |
| Oc1ccc(/C(Cc2ccc(Cl)cc2)=N\c2ccc(Br)cc2)cc1O | 12.5 µg/mL (≈ 30 µM) | 25 µg/mL (≈ 60 µM) | > 50 µg/mL | 25 µg/mL (≈ 60 µM) | > 50 µg/mL | 12.5 µg/mL (≈ 30 µM) | > 50 µg/mL |  |  |
| Oc1ccc(/N=C(/Cc2ccc(F)cc2)c2ccc(O)c(O)c2O)cc1 | 25 µg/mL (≈ 70.8 µM) | 50 µg/mL (≈ 142 µM) | > 50 µg/mL | 50 µg/mL (≈ 142 µM) | > 50 µg/mL | 50 µg/mL (≈ 142 µM) | > 50 µg/mL | 63.4 µM |  |
| Oc1ccc(/C(Cc2ccc(F)cc2)=N\c2ccc(Cl)cc2)c(O)c1 | 1.56 µg/mL (≈ 4.39 µM) | 50 µg/mL (≈ 141 µM) | > 50 µg/mL | 50 µg/mL (≈ 141 µM) | > 50 µg/mL | 1.56 µg/mL (≈ 4.39 µM) | > 50 µg/mL | 3.9 µM |  |
| O=C(Cc1ccc(Cl)cc1)c1ccc(O)cc1O |  |  | > 50 µg/mL |  | > 50 µg/mL |  | > 50 µg/mL |  |  |
| Oc1ccc(/N=C(/Cc2ccc(F)cc2)c2ccc(O)cc2O)cc1 | 12.5 µg/mL (≈ 37.1 µM) | 50 µg/mL (≈ 148 µM) | > 50 µg/mL | 25 µg/mL (≈ 74.1 µM) | > 50 µg/mL | 25 µg/mL (≈ 74.1 µM) | > 50 µg/mL |  |  |
| O=C(Cc1ccc(F)cc1)c1ccc(O)c(O)c1O |  |  | > 50 µg/mL |  | > 50 µg/mL |  | > 50 µg/mL |  |  |
| Oc1ccc(/C(Cc2ccc(Cl)cc2)=N\c2ccc(Cl)cc2)cc1O | 6.25 µg/mL (≈ 16.8 µM) | 50 µg/mL (≈ 134 µM) | > 50 µg/mL | 50 µg/mL (≈ 134 µM) | > 50 µg/mL | 6.25 µg/mL (≈ 16.8 µM) | > 50 µg/mL |  |  |
| O=[N+]([O-])c1ccc(/N=C(/Cc2ccc(F)cc2)c2ccc(O)c(O)c2O)cc1 | 25 µg/mL (≈ 65.4 µM) | 50 µg/mL (≈ 131 µM) | > 50 µg/mL | 25 µg/mL (≈ 65.4 µM) | > 50 µg/mL | 25 µg/mL (≈ 65.4 µM) | > 50 µg/mL |  |  |
| O=C(Cc1ccc(F)cc1)c1ccc(O)c(O)c1 |  |  | > 50 µg/mL |  | > 50 µg/mL |  | > 50 µg/mL |  |  |
| Oc1ccc(/C(Cc2ccc(F)cc2)=N\c2ccc(Br)cc2)cc1O | 12.5 µg/mL (≈ 31.2 µM) | 25 µg/mL (≈ 62.5 µM) | > 50 µg/mL | 50 µg/mL (≈ 125 µM) | > 50 µg/mL | 25 µg/mL (≈ 62.5 µM) | > 50 µg/mL |  |  |
| O=C(Cc1ccc(Cl)cc1)c1ccc(O)c(O)c1O |  |  | > 50 µg/mL |  | > 50 µg/mL |  | > 50 µg/mL |  |  |
| O=[N+]([O-])c1ccc(/N=C(/Cc2ccc(Cl)cc2)c2ccc(O)cc2O)cc1 | 6.25 µg/mL (≈ 16.3 µM) | 25 µg/mL (≈ 65.3 µM) | > 50 µg/mL | 12.5 µg/mL (≈ 32.7 µM) | > 50 µg/mL | 6.25 µg/mL (≈ 16.3 µM) | > 50 µg/mL | 8.7 µM |  |
| Oc1ccc(/C(Cc2ccc(Cl)cc2)=N\c2ccc(Cl)cc2)c(O)c1 | 0.78 µg/mL (≈ 2.1 µM) | 25 µg/mL (≈ 67.2 µM) | > 50 µg/mL | 25 µg/mL (≈ 67.2 µM) | > 50 µg/mL | 1.56 µg/mL (≈ 4.2 µM) | > 50 µg/mL | 1.8 µM | Non-toxic |
| Cc1ccc(/N=C(/Cc2ccc(Cl)cc2)c2ccc(O)c(O)c2O)cc1 | 50 µg/mL (≈ 136 µM) | 25 µg/mL (≈ 68 µM) | > 50 µg/mL | 25 µg/mL (≈ 68 µM) | > 50 µg/mL | 50 µg/mL (≈ 136 µM) | > 50 µg/mL |  |  |
| Oc1ccc(/N=C(/Cc2ccc(Cl)cc2)c2ccc(O)c(O)c2)cc1 | 25 µg/mL (≈ 70.7 µM) | 50 µg/mL (≈ 141 µM) | > 50 µg/mL | 50 µg/mL (≈ 141 µM) | > 50 µg/mL | 50 µg/mL (≈ 141 µM) | > 50 µg/mL |  |  |
| Cc1ccc(/N=C(/Cc2ccc(F)cc2)c2ccc(O)c(O)c2)cc1 | 25 µg/mL (≈ 74.5 µM) | 25 µg/mL (≈ 74.5 µM) | > 50 µg/mL | 12.5 µg/mL (≈ 37.3 µM) | > 50 µg/mL | 50 µg/mL (≈ 149 µM) | > 50 µg/mL |  |  |
| Oc1ccc(/C(Cc2ccc(F)cc2)=N\c2ccc(Br)cc2)c(O)c1O | 25 µg/mL (≈ 60.1 µM) | 25 µg/mL (≈ 60.1 µM) | > 50 µg/mL | 25 µg/mL (≈ 60.1 µM) | > 50 µg/mL | 25 µg/mL (≈ 60.1 µM) | > 50 µg/mL |  |  |
